Source: PubChem BioAssay (several laboratories)
EP2 antag: EP2 receptor (human) inhibition; hit rate 0.52% among 260,000; P43116; C6 glioma cells expressing human EP2, cAMP TR-FRET; cells stimulated with saturating PGE2; AID 1422; inhibition, % at 25 µM;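 active means percent inhibition above 40 after rounding to a whole number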;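 further: rat C6 glioma host cells with rolipram phosphodiesterase inhibitor present; the protocol text gives 20 µM as final concentration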
NPY-Y2 antag: blocks the human neuropeptide Y Y2 receptor; P49146; NPY-Y2 expressing cells, antagonist mode; inhibition, % at 2.7 µM; hit rate 0.99% among 140,000; AID 793; in the data active means inhibition above about 17%;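 further: 0% = vehicle with agonist challenge and 100% = reference antagonist with challenge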
EP2 modulator: EP2 receptor (human) modulation; P43116; hit rate 0.83% among 260,000; induction, % at 25 µM; EP2-expressing cells, cAMP HTRF FRET, PGE2 co-stimulation;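 active means compounds whose cAMP rise, as percent of the full-agonist control response, exceeds 60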;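 further: rat C6 glioma line stably carrying human EP2 under a CMV promoter; the protocol text gives 20 µM as final concentration; 100% = response of wells given 1 µM PGE2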
NPY-Y2 PAM-ag: potentiators or agonists of human neuropeptide Y receptor Y2 | P49146 | cells expressing NPY-Y2, potentiator/agonist read-out | activation, % at 3.6 µM | hit rate 0.45% among 220,000 | AID 1359; in the data active means activation above about 27%;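 further: cells stimulated with NPY near EC25 plus isoproterenol at EC100; 0% = vehicle plus submaximal agonist and 100% = vehicle plus saturating agonist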
NPY-Y1 PAM-ag: potentiators or agonists of human neuropeptide Y receptor Y1; P25929; NPY-Y1 expressing cells, potentiator/agonist activation; activation, % at 3.6 µM; hit rate 0.37% among 220,000; in the data active means activation above about 33%, passing the limit was not always enough;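 further: cells stimulated with NPY at EC10 then isoproterenol at EC100; 0% = low agonist plus stimulus and 100% = saturating agonist plus stimulus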
Target sequence (P25929 whole entry, looked up): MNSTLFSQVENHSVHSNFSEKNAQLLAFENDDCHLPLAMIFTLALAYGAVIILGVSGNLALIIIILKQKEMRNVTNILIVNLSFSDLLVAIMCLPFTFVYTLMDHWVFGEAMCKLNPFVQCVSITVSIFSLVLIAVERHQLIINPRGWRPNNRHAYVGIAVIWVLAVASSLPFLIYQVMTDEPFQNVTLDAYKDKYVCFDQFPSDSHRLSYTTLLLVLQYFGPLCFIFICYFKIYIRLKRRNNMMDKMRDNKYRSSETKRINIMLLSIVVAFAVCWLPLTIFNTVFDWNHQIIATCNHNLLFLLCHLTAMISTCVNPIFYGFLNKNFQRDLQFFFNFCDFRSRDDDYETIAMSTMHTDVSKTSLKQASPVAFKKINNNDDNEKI
NPY Y1 blocker: antagonists of human neuropeptide Y receptor Y1 | HEK293-CNG Y1 cells, membrane potential fluorescence; NPY at EC95, then isoproterenol | inhibition, % at 3.6 µM | hit rate 1% among 200,000 | AID 1040;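 active means inhibition above the campaign mean inhibition of all tested compounds plus 3 SD, cut at about 20% in these data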;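 further: 0% = DMSO wells given NPY plus isoproterenol and 100% = isoproterenol alone without NPY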
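Material: HEK293 Y1/CNG channel cell line | Also added: NPY (25 nM), isoproterenol (1 µM), Ro 20-1724 (25 µM) | Compound: One concentration, 3.6 µM, in 0.4% DMSO | Schedule: 3 h dye uptake, 1 h room-temperature compound, 45 min post-isoproterenol | Signal: Membrane-potential fluorescent dye readout | Read-out: % inhibition of NPY effect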
The depositor's hits bear a star; ! = not active in a repeat. In the library only some 2.8% were active in any assay of this set; here they are far more common.

How did C=CCn1c(CNC(=O)c2ccc(Cl)cc2)n[nH]c1=S do in these assays?
EP2 antag: 6; EP2 modulator: 1

How did O=C(C[C@@H]1C=Cc2ccccc2N1C(=O)c1ccccc1)c1ccccc1 do in these assays?
EP2 antag: 59*; EP2 modulator: 38

Results for O=c1[nH]c2cc(Cl)c([N+](=O)[O-])nc2[nH]1 ?
EP2 antag: 4; NPY-Y2 antag: 18*; EP2 modulator: 6; NPY-Y2 PAM-ag: -15; NPY-Y1 PAM-ag: -61; NPY Y1 blocker: 22*

What do the screens show for `CCC(c1nnnn1C(C)(C)CC)N(Cc1cccnc1)Cc1cc2ccc(C)c(C)c2[nH]c1=O` (centres undefined)?
EP2 antag: 11; EP2 modulator: 5

How did Cc1ccc(NC(=O)N(Cc2ccco2)Cc2cc3ccc(C)c(C)c3[nH]c2=O)cc1 do in these assays?
EP2 antag: 6; EP2 modulator: 17

Results for COC(=O)[C@@H]1O[C@H](SCCN)[C@@H](O)[C@H](O)[C@H]1O ?
EP2 antag: 50*; EP2 modulator: 21

Results for COc1ccc(S(=O)(=O)N2CCC(C(=O)NC(C)(C)C)CC2)cc1 ?
EP2 antag: 10; EP2 modulator: -20

Results for CC[N+](C)(C)CCOC(=O)c1oc2ccccc2c1C ?
EP2 antag: 13; EP2 modulator: -8

What do the screens show for `CC(=O)Nc1ccc(S(=O)(=O)N2CCN(c3nc(NC4CCCC4)c4ccccc4n3)CC2)cc1`?
EP2 antag: 2; NPY-Y2 antag: 9; EP2 modulator: -28; NPY-Y2 PAM-ag: 32*; NPY-Y1 PAM-ag: -1; NPY Y1 blocker: 13

What do the screens show for `CCC(C)(C)NC(=O)C(c1cccn1C)N(Cc1ccc(OC)cc1)C(=O)Cn1nnc2ccccc21` (centres undefined)?
EP2 antag: 14; NPY-Y2 antag: 53*; EP2 modulator: 39; NPY-Y2 PAM-ag: -81; NPY-Y1 PAM-ag: -159; NPY Y1 blocker: 52*

What do the screens show for `CN(C)CCC(=O)[C@]1(O)CC[C@@H]2[C@H]3CC=C4C[C@@H](O)CC[C@]4(C)[C@@H]3CC[C@]21C`?
EP2 antag: 65*; EP2 modulator: -49

Results for O=C1C(Nc2ccc(O)cc2)=C/C(=N/S(=O)(=O)c2cccs2)c2ccccc21 ?
EP2 antag: 19; EP2 modulator: -83; NPY-Y2 PAM-ag: 68*; NPY-Y1 PAM-ag: 70*; NPY Y1 blocker: -21

Results for Nc1ccccc1SCC(=O)N1c2ccccc2Sc2ccc(C(F)(F)F)cc21 ?
EP2 antag: 5; EP2 modulator: 88*

Results for O=c1n(Cc2ccccc2)c2cc(Cl)cnc2n1Cc1ccccc1 ?
EP2 antag: 19; NPY-Y2 antag: 2; EP2 modulator: 62*; NPY-Y2 PAM-ag: 0; NPY-Y1 PAM-ag: -19; NPY Y1 blocker: 12

Results for O=C(c1ccco1)N1N=C(c2ccncc2)CC1(O)C(F)(F)F (centres undefined) ?
EP2 antag: 7; EP2 modulator: 36; NPY-Y2 PAM-ag: -1; NPY-Y1 PAM-ag: 5; NPY Y1 blocker: 6

Results for Cc1cc2c(cc1C)C(O)CC1(CCN(CC(O)c3ccc(F)cc3)CC1)O2 (centres undefined) ?
EP2 antag: 10; EP2 modulator: -53

What do the screens show for `COc1cccc(CN(C)C(=O)c2cc(COc3ccc4ncccc4c3)on2)c1`?
EP2 antag: 8; EP2 modulator: -45; NPY-Y2 PAM-ag: 19; NPY-Y1 PAM-ag: -59; NPY Y1 blocker: 21*

How did O=C1CC2(CCN(C(=O)C3CCCC3)CC2)Oc2ccc(Cl)cc21 do in these assays?
EP2 antag: 5; EP2 modulator: -57

What do the screens show for `Cc1cc(C)c2cc(CN(Cc3nnnn3C(C)(C)C)CC3CCCO3)c(=O)[nH]c2c1` (centres undefined)?
EP2 antag: 12; EP2 modulator: -26

Results for O=[N+]([O-])c1cc(/C=N\Nc2nc(-c3ccccc3)cs2)ccc1O ?
EP2 antag: 48*; EP2 modulator: -102; NPY-Y2 PAM-ag: 24; NPY-Y1 PAM-ag: 29; NPY Y1 blocker: -2

Results for CCc1ccc(S(=O)(=O)/N=C2/C=C(Sc3ncn[nH]3)C(=O)c3ccccc32)cc1 ?
EP2 antag: 61*; NPY-Y2 antag: 2; EP2 modulator: -96; NPY-Y2 PAM-ag: -5; NPY-Y1 PAM-ag: -30; NPY Y1 blocker: 10

How did Cc1ccc(Oc2ccc(Cl)cc2NC(=O)c2cnccn2)cc1 do in these assays?
EP2 antag: 7; NPY-Y2 antag: 2; EP2 modulator: 54; NPY-Y2 PAM-ag: 1; NPY-Y1 PAM-ag: 1; NPY Y1 blocker: 0

How did CCOC(=O)[C@@H]1C(c2c(OC)cc(OC)cc2OC)=NO[C@@H]1C(=O)OCC do in these assays?
EP2 antag: 3; NPY-Y2 antag: 0; EP2 modulator: 14; NPY-Y2 PAM-ag: 33*; NPY-Y1 PAM-ag: 69*; NPY Y1 blocker: -7
